Test results from ChEMBL document CHEMBL1144562, “Synthesis of a new class of 2-anilino substituted nicotinyl arylsulfonylhydrazides as potential anticancer and antibacterial agents” (2007).
Values after ≈ are worked out from the molar mass of the structure shown.

Columns and labels:
[1] = tested on: EKVX; assay: Antitumor activity against EKVX cells; type: functional; details: Homo sapiens
[2] = Antitumor activity against LOX IMV1 cells; type: functional; details: Homo sapiens
[3] = Antitumor activity against MALME 3M cells; type: functional; details: Homo sapiens
[4] = tested on: M14; assay: Antitumor activity against M14 cells; type: functional; details: Homo sapiens
[5] = tested on: SK-MEL-28; assay: Antitumor activity against SK-MEL-28 cells; type: functional; details: Homo sapiens
[6] = tested on: SK-MEL-5; assay: Antitumor activity against SK-MEL-5 cells; type: functional; details: Homo sapiens
Method in brief: (§1)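 Tested in the NCI 60-human-tumour-cell-line panel at five concentrations, in 10-fold dilutions from 10^-4 to 10^-8 M. Three parameters were taken from the dose-response data, each as log10 of the molar concentration: GI50 (50% net growth inhibition), TGI (total growth inhibition) and LC50 (50% net cell death).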

[7] = tested on: UACC-257; assay: Antitumor activity against UACC257 cells; type: functional; details: Homo sapiens; method in brief: as §1
[8] = tested on: UACC-62; assay: Antitumor activity against UACC62 cells; type: functional; details: Homo sapiens; method in brief: as §1
[9] = tested on: OVCAR-4; assay: Antitumor activity against OVCAR4 cells; type: functional; details: Homo sapiens
[10] = tested on: SK-OV-3; assay: Antitumor activity against SKOV3 cells; type: functional; details: Homo sapiens; method in brief: as §1
[11] = tested on: A498; assay: Antitumor activity against A498 cells; type: functional; details: Homo sapiens
[12] = tested on: CAKI-1; assay: Antitumor activity against CAKI1 cells; type: functional; details: Homo sapiens
[13] = tested on: TK-10; assay: Antitumor activity against TK10 cells; type: functional; details: Homo sapiens; method in brief: as §1
[14] = tested on: PC-3; assay: Antitumor activity against PC3 cells; type: functional; details: Homo sapiens
[15] = tested on: DU-145; assay: Antitumor activity against DU145 cells; type: functional; details: Homo sapiens
[16] = tested on: MCF7; assay: Antitumor activity against MCF7 cells; type: functional; details: Homo sapiens
[17] = tested on: Hs-578T; assay: Antitumor activity against HS578T cells; type: functional; details: Homo sapiens
[18] = tested on: MDA-MB-435; assay: Antitumor activity against MDA-MB-435 cells; type: functional; details: Homo sapiens
[19] = tested on: T47D; assay: Antitumor activity against T47D cells; type: functional; details: Homo sapiens; method in brief: as §1
[20] = tested on: Escherichia coli; assay: Antibacterial activity against Escherichia coli MTCC 448 after 18 hrs; type: functional; details: MTCC 448, 18 h
Method in brief: (§2)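 Disc diffusion (Kirby–Bauer) on Mueller-Hinton agar inoculated with fresh bacteria at 1-5 × 10^4 cfu mL-1. Compounds were dissolved in DMF at a range of concentrations, and discs were placed in triplicate. Plates were incubated at 30 °C for 18 h. MIC was taken as the lowest concentration giving no visible bacterial growth on the plate.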

[21] = tested on: Pseudomonas aeruginosa; assay: Antibacterial activity against Pseudomonas aeruginosa MTCC 424 after 18 hrs; type: functional; details: MTCC 424, 18 h; method in brief: as §2
[22] = tested on: Bacillus subtilis; assay: Antibacterial activity against Bacillus subtilis MTCC 441 after 18 hrs; type: functional; details: MTCC 441, 18 h; method in brief: as §2
[23] = tested on: Vibrio; assay: Antibacterial activity against Vibrio species after 18 hrs; type: functional; method in brief: as §2
[24] = tested on: CCRF-CEM; assay: Antitumor activity against CCRF-CEM cells; type: functional; details: Homo sapiens
[25] = Antitumor activity against HL60 (TB) cells; type: functional, HL-60(TB); details: Homo sapiens, HL-60
Method in brief: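 NCI 60-cell-line in vitro screen (leukaemia subpanel). Compound tested at five 10-fold dilutions from 10^-4 to 10^-8 M. Dose-response parameters: GI50 (concentration giving 50% net growth inhibition), TGI (total growth inhibition) and LC50 (50% net cell death), each reported as log10 of molar concentration.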

[26] = tested on: K562; assay: Antitumor activity against K562 cells; type: functional; details: Homo sapiens
[27] = tested on: MOLT-4; assay: Antitumor activity against MOLT4 cells; type: functional; details: Homo sapiens
[28] = tested on: HOP-62; assay: Antitumor activity against HOP62 cells; type: functional; details: Homo sapiens
[29] = tested on: HOP-92; assay: Antitumor activity against HOP92 cells; type: functional; details: Homo sapiens
[30] = tested on: NCI-H226; assay: Antitumor activity against NCI-H226 cells; type: functional; details: Homo sapiens
[31] = tested on: NCI-H460; assay: Antitumor activity against NCI-H460 cells; type: functional; details: Homo sapiens
[32] = tested on: HCC 2998; assay: Antitumor activity against HCC2998 cells; type: functional; details: Homo sapiens
[33] = tested on: HCT-116; assay: Antitumor activity against HCT116 cells; type: functional; details: Homo sapiens
[34] = tested on: HCT-15; assay: Antitumor activity against HCT15 cells; type: functional; details: Homo sapiens
[35] = tested on: HT-29; assay: Antitumor activity against HT29 cells; type: functional; details: Homo sapiens
[36] = tested on: KM12; assay: Antitumor activity against KM12 cells; type: functional; details: Homo sapiens
[37] = tested on: SW-620; assay: Antitumor activity against SW620 cells; type: functional; details: Homo sapiens; method in brief: as §1
[38] = tested on: SF-268; assay: Antitumor activity against SF268 cells; type: functional; details: Homo sapiens
[39] = tested on: SF-539; assay: Antitumor activity against SF539 cells; type: functional; details: Homo sapiens
[40] = tested on: SNB-75; assay: Antitumor activity against SNB75 cells; type: functional; details: Homo sapiens; method in brief: as §1
[41] = read-out: Log LC50 (the source's name) (converted)

O=C(NNS(=O)(=O)c1ccc(Cl)cc1Cl)c1cccnc1Nc1ccc(Cl)cc1
GI50 [1]: 26.3 µM
LC50 [1]: > 100 µM
TGI ([1]; read-out: Log TGI (converted)): > 100 µM
GI50 [2]: 20.9 µM
LC50 [2]: > 100 µM
TGI ([2]; read-out: Log TGI (converted)): 46.8 µM
GI50 [3]: 34.7 µM
CC50 [3, 41]: > 100 µM
TGI ([3]; read-out: Log TGI (converted)): 34.7 µM
GI50 [4]: 19.1 µM
LC50 [4]: 79.4 µM
TGI ([4]; read-out: Log TGI (converted)): 38.9 µM
GI50 [5]: 35.5 µM
LC50 [5]: > 100 µM
TGI ([5]; read-out: Log TGI (converted)): > 100 µM
GI50 [6]: 14.1 µM
LC50 [6]: 61.7 µM
TGI ([6]; read-out: Log TGI (converted)): 29.5 µM
GI50 [7]: 22.9 µM
LC50 [7]: > 100 µM
TGI ([7]; read-out: Log TGI (converted)): 60.3 µM
GI50 [8]: 21.9 µM
LC50 [8]: > 100 µM
TGI ([8]; read-out: Log TGI (converted)): 75.9 µM
GI50 [9]: 28.8 µM
LC50 (lethal concentration, 50%) [9]: > 100 µM
TGI ([9]; read-out: Log TGI (converted)): > 100 µM
GI50 [10]: 17 µM
CC50 [10, 41]: > 100 µM
TGI ([10]; read-out: Log TGI (converted)): 52.5 µM
GI50 [11]: 25.1 µM
LC50 [11]: 91.2 µM
TGI ([11]; read-out: Log TGI (converted)): 47.9 µM
GI50 [12]: 20 µM
LC50 [12]: > 100 µM
TGI ([12]; read-out: Log TGI (converted)): 58.9 µM
GI50 [13]: 28.8 µM
LC50 [13]: > 100 µM
TGI ([13]; read-out: Log TGI (converted)): 85.1 µM
GI50 [14]: 23.4 µM
LC50 [14]: > 100 µM
TGI ([14]; read-out: Log TGI (converted)): 81.3 µM
GI50 [15]: 41.7 µM
LC50 [15]: > 100 µM
TGI ([15]; read-out: Log TGI (converted)): > 100 µM
GI50 [16]: 35.5 µM
LC50 [16]: > 100 µM
TGI ([16]; read-out: Log TGI (converted)): > 100 µM
GI50 [17]: 17.8 µM
CC50 [17, 41]: 97.7 µM
TGI ([17]; read-out: Log TGI (converted)): 41.7 µM
GI50 [18]: 27.5 µM
LC50 [18]: > 100 µM
TGI ([18]; read-out: Log TGI (converted)): 81.3 µM
GI50 [19]: 10.7 µM
CC50 [19, 41]: > 100 µM
TGI ([19]; read-out: Log TGI (converted)): 51.3 µM
MIC [20]: 20 µg/mL (≈ 42.4 µM)
MIC [21]: > 25 µg/mL
MIC [22]: 15 µg/mL (≈ 31.8 µM)
MIC [23]: 14 µg/mL (≈ 29.7 µM)
LC50 [24]: > 100 µM
GI50 ([24]; read-out: GI50): 6.62 µM
TGI ([24]; read-out: Log TGI (converted)): > 100 µM
GI50 ([24]; read-out: pGI50 (converted)): 6.61 µM
GI50 [25]: 24 µM
LC50 [25]: 83.2 µM
TGI ([25]; read-out: Log TGI (converted)): 44.7 µM
GI50 [26]: 12.9 µM
LC50 [26]: 50.1 µM
TGI ([26]; read-out: Log TGI (converted)): 25.7 µM
GI50 [27]: 19.5 µM
LC50 [27]: > 100 µM
TGI ([27]; read-out: Log TGI (converted)): 57.5 µM
GI50 [28]: 16.6 µM
CC50 [28, 41]: 85.1 µM
TGI ([28]; read-out: Log TGI (converted)): 38 µM
GI50 [29]: 14.8 µM
CC50 [29, 41]: > 100 µM
TGI ([29]; read-out: Log TGI (converted)): 40.7 µM
GI50 [30]: 24 µM
CC50 [30, 41]: > 100 µM
TGI ([30]; read-out: Log TGI (converted)): 58.9 µM
GI50 [31]: 35.5 µM
LC50 [31]: > 100 µM
TGI ([31]; read-out: Log TGI (converted)): 100 µM
GI50 [32]: 13.5 µM
LC50 [32]: 61.7 µM
TGI ([32]; read-out: Log TGI (converted)): 28.8 µM
GI50 [33]: 15.5 µM
LC50 [33]: 53.7 µM
TGI ([33]; read-out: Log TGI (converted)): 28.8 µM
GI50 [34]: 33.1 µM
LC50 [34]: 100 µM
TGI ([34]; read-out: Log TGI (converted)): > 100 µM
GI50 [35]: 22.9 µM
LC50 [35]: > 100 µM
TGI ([35]; read-out: Log TGI (converted)): 53.7 µM
GI50 [36]: 13.8 µM
CC50 [36, 41]: 58.9 µM
TGI ([36]; read-out: Log TGI (converted)): 28.8 µM
GI50 [37]: 28.2 µM
CC50 [37, 41]: > 100 µM
TGI ([37]; read-out: Log TGI (converted)): > 100 µM
GI50 [38]: 36.3 µM
LC50 [38]: > 100 µM
TGI ([38]; read-out: Log TGI (converted)): 100 µM
GI50 [39]: 19.1 µM
LC50 [39]: > 100 µM
TGI ([39]; read-out: Log TGI (converted)): 44.7 µM
GI50 [40]: 22.4 µM
CC50 [40, 41]: > 100 µM
TGI ([40]; read-out: Log TGI (converted)): 85.1 µM
